In ChEMBL document CHEMBL2169833, “Solubility-driven optimization of phosphodiesterase-4 inhibitors leading to a clinical candidate” (J Med Chem, 2012):
Values after ≈ are worked out from the molar mass of the structure shown.

Assays:
[1] = Volume of distribution at steady state in rat at 2.1 umol/kg, iv; format: ADME, organism-based; settings: in vivo, read-out: Vdss
Summary of the method: (§1)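 Rat PK after iv and po dosing, some compounds given as the potassium or sodium salt. Vehicle was PBS or 25/75 PEG200/PBS. Dose matched formulation strength: iv 1.05, 2.1 or 4.2 μmol/kg; po 2.1 or 4.2 μmol/kg. For some compounds iv and po used the same dose (2.1 or 4.2 μmol/kg).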

[2] = Cmax in rat at 2.1 umol/kg, po; format: ADME, organism-based; design: dose 2.1 umol/kg, route oral; settings: in vivo; summary of the method: as §1
[3] = Half life in rat at 2.1 umol/kg, po; format: ADME, organism-based; settings: in vivo; summary of the method: as §1
[4] = system: Rattus norvegicus; assay: Oral bioavailability in rat at 2.1 umol/kg; format: ADME, organism-based; settings: in vivo; summary of the method: as §1
[5] = system: Rattus norvegicus; assay: (§2) AUC total in rat at 2.1 umol/kg, po; format: ADME, organism-based, Plasma; settings: in vivo; summary of the method: as §1
[6] = molecular target: Phosphodiesterase 4 (Homo sapiens, UniProt P27815+Q08499+Q07343+Q08493); assay: Inhibition of PDE4 in human PBMC assessed as inhibition of LPS-induced TNFalpha production incubated for 10 mins prior to LPS-challenge measured after 20 hrs by sandwich ELISA
Summary of the method: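 Human PBMC were isolated from normal donors by Ficoll−Hypaque and grown at 1 × 10⁶ cells/mL in RPMI1640 with 10% FCS. Compound was preincubated 10 min, then LPS added (10 ng/mL, stock added). Cells were incubated 20 h at 37 °C in 5% CO₂. Supernatant TNF-α was measured by sandwich ELISA at OD405 (sensitivity ~10 pg/mL). IC50 came from inhibition curves.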

[7] = Clearance in rat at 1.05 umol/kg, iv; format: ADME, organism-based; settings: in vivo; summary of the method: as §1
[8] = Volume of distribution at steady state in rat at 1.05 umol/kg, iv; format: ADME, organism-based; settings: in vivo, read-out: Vdss; summary of the method: as §1
[9] = molecular target: 3',5'-cyclic-AMP phosphodiesterase 4A (Homo sapiens, UniProt P27815); assay: Inhibition of human PDE4A-mediated [3H]CAMP hydrolysis after 30 to 60 mins by scintillation proximity assay
3',5'-cyclic-AMP phosphodiesterase 4A, sequence (P27815 whole entry): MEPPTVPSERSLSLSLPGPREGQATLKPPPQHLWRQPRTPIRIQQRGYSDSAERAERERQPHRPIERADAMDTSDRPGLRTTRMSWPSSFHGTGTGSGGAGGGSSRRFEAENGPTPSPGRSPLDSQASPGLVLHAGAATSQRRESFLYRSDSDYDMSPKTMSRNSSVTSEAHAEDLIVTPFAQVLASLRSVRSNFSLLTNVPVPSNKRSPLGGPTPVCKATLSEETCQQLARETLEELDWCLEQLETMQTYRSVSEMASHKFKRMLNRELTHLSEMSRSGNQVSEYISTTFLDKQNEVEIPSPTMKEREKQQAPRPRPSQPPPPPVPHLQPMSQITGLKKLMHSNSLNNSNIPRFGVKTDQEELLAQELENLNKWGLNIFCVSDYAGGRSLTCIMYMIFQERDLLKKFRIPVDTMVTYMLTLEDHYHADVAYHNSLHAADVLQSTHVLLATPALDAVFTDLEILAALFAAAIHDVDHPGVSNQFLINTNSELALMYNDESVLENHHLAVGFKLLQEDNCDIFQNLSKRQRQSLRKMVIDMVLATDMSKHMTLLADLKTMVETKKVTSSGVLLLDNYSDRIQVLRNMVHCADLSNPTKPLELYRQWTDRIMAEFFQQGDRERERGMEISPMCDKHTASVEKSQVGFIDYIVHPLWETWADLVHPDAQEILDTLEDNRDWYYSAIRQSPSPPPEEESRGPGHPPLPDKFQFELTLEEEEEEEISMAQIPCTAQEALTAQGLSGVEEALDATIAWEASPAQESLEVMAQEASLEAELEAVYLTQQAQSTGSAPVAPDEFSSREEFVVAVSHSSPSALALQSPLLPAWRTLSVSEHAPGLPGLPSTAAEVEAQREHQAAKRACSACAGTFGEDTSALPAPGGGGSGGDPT
Summary of the method: (§3)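 Enzyme was diluted in 10 mM Tris-HCl pH 7.5 with 1 mM EDTA to give 10–30% substrate hydrolysis. Substrate was [3H]-cAMP (0.1 μCi) with 1 μM cAMP. Inhibitors were tested at 10 concentrations with 1% DMSO, 30−60 min at room temperature, stopped with PDE SPA beads and counted. IC50 came from curves. Mean of ≥2 experiments in duplicate, SEM where n ≥ 3.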

[10] = Tmax in rat at 2.1 umol/kg, po; format: ADME, organism-based; settings: in vivo; summary of the method: as §1
[11] = Thermodynamic aqueous solubility of the compound at pH 6.8; format: physicochemical; settings: buffer; for solubility thermodynamic: read-out: Therm_solubility
[12] = molecular target: 3',5'-cyclic-AMP phosphodiesterase 4D (Homo sapiens, UniProt Q08499); assay: Inhibition of human PDE4D-mediated [3H]CAMP hydrolysis after 30 to 60 mins by scintillation proximity assay; summary of the method: as §3
3',5'-cyclic-AMP phosphodiesterase 4D, sequence (Q08499 whole entry): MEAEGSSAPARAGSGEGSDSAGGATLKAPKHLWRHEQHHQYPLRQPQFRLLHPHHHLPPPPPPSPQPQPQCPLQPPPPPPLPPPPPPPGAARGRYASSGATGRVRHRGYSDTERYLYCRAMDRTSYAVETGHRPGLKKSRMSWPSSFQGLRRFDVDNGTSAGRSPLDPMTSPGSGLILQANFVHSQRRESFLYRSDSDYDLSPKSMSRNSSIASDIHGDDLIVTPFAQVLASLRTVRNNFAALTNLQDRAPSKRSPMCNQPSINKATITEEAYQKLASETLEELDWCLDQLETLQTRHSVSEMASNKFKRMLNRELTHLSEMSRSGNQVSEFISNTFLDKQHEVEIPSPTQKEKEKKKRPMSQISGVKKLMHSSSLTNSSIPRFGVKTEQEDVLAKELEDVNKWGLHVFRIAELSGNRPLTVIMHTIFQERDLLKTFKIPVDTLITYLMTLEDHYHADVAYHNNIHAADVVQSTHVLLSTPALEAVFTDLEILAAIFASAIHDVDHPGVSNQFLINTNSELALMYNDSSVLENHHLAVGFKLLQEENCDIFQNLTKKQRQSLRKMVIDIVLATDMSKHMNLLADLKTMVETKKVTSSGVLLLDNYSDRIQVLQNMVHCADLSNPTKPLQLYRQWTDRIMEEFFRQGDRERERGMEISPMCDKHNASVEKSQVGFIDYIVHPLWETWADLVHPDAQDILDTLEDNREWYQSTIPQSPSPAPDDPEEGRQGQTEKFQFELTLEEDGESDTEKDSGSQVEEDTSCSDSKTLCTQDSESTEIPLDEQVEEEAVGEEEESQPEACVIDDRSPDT

[13] = molecular target: 3',5'-cyclic-AMP phosphodiesterase 4B (Homo sapiens, UniProt Q07343); assay: Inhibition of human PDE4B-mediated [3H]CAMP hydrolysis after 30 to 60 mins by scintillation proximity assay; summary of the method: as §3
3',5'-cyclic-AMP phosphodiesterase 4B, sequence (Q07343 whole entry): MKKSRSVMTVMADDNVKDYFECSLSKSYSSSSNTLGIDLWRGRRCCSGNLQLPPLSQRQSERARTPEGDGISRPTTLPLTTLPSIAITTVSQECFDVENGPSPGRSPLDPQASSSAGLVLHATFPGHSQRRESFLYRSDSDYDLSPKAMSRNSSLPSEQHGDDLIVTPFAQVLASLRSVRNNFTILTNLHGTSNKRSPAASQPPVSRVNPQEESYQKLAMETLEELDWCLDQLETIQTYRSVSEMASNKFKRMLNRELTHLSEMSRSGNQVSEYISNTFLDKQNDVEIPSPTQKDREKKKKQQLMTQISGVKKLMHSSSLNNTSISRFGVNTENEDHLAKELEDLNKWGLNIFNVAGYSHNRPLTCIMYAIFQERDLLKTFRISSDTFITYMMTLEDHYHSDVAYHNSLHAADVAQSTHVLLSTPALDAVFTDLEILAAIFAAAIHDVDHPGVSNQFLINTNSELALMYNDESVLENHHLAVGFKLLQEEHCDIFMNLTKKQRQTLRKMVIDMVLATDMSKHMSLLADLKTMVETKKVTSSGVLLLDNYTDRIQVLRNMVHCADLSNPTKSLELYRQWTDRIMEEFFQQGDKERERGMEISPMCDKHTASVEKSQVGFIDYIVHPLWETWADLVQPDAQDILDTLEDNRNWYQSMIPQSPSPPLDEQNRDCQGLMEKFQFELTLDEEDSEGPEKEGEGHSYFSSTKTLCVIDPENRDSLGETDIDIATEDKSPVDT

[14] = as §2; format: ADME, organism-based, Plasma; settings: plasma, 2.1 umol/kg; summary of the method: as §1
[15] = AUC total in ferret at 3.42 umol/kg, ig; format: ADME, organism-based, Mustela putorius furo; settings: plasma, po
Summary of the method: (§4)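 Ferret PK after intragastric dosing as a solution in PEG200/saline (50/50, v/v) at 3.42 μmol/kg, with one compound at 2.98 μmol/kg. Plasma levels were measured. Detection limits were 0.5 μM for roflumilast and <0.02 μM for its N-oxide metabolite.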

[16] = Cmax in ferret at 3.42 umol/kg, ig; format: ADME, organism-based, Mustela putorius furo; design: dose 3.42 umol/kg, route intragastric; settings: in vivo, po; summary of the method: as §4
[17] = system: Mustela putorius furo; assay: Toxicity in ferret assessed as emesis at 0.075 to 4.8 mg/kg, po after 4 hrs; format: organism-based; design: dose 0.075-4.8 mg/kg, route oral; settings: in vivo
[18] = system: Rattus norvegicus; assay: Antiinflammatory activity in po dosed ovalbumin-sensitized Brown Norway rat assessed as inhibition of ovalbumin-induced eosinophil influx into BALF administered 2 hrs prior to ovalbumin-challenge measured after 24 hrs; format: functional
Summary of the method: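 Brown Norway rats were actively sensitized and dosed orally at 0.3, 1 or 3 mg/kg, or with vehicle PEG200:saline 1:1, 2 h before inhaled ovalbumin challenge. Saline-challenged rats served as controls. Eosinophils were counted in BAL fluid 24 h after challenge. Mean ± SEM, 5−10 animals per group. ED50 was estimated.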

[19] = system: Mus musculus; assay: Antiinflammatory activity in po dosed BALB/c mouse assessed as inhibition of LPS-induced neutrophil influx into BALF administered 1 hr prior to LPS-challenge measured after 3 hrs; format: functional
Summary of the method: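 Mice were given vehicle (PEG200:saline 1:1) or compound orally at 1−30 mg/kg, 1 h before LPS challenge. The control group got vehicle with PBS challenge. Animals were killed 3 h after challenge. Pooled from two experiments, 6−15 mice per group. Mann−Whitney test versus vehicle/LPS animals.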

[20] = Half life in ferret at 3.42 umol/kg, ig; format: ADME, organism-based, Mustela putorius furo; settings: in vivo, po; summary of the method: as §4
[21] = Tmax in ferret at 3.42 umol/kg, ig; format: ADME, organism-based, Mustela putorius furo; settings: in vivo, po; summary of the method: as §4
[22] = Oral bioavailability in rat at 4.2 umol/kg; format: ADME, organism-based; settings: in vivo, 4.2 umol/kg; summary of the method: as §1

Row | SMILES | IC50 [6] [µM] | IC50 [9] [µM] | solubility thermodynamic [11] [µg/mL] | IC50 [12] [µM] | IC50 [13] [µM] | other results
1 | O=C([O-])[C@H]1CC[C@H](c2cc3cccnc3c(-c3cccc(F)c3)n2)CC1.[K+] |  |  |  |  |  | Vd [1]: 0.09 L/kg; Cmax [2]: 4.6 µM; half-life [3]: 9 h; F [4]: 52%; AUC [5]: 4408 µM·min
2 | N#Cc1cccc(-c2nc(N3CCC(C(=O)O)CC3)cc3cccnc23)c1 | 0.851 | 0.271 | > 4000 | 0.019 | 0.168 | Cmax [2]: 2.8 µM; clearance [7]: 1.16 mL/min/kg; Vd [8]: 0.72 L/kg; half-life [3]: 23 h; F [4]: 158%; Tmax [10]: 2.15 h; AUC [14]: 46.1 µM·h
3 | O=C(O)[C@H]1CC[C@H](c2cc3cccnc3c(-c3cccc(F)c3)n2)CC1 | 0.126 | 0.123 |  | 0.032 | 0.034 | AUC [15]: 59.3 µM·h; Cmax [16]: 12.3 µM; Activity [17]: Non-toxic; ED50 [18]: 1.2 mg/kg; ED50 [19]: 11.2 mg/kg; half-life [20]: 3.2 h; Therm_solubility [11]: 920 µg/mL; Tmax [21]: 1.5 h
4 | N#Cc1cccc(-c2nc([C@H]3CC[C@H](C(=O)O)CC3)cc3cccnc23)c1 | 0.053 | 0.16 |  | 0.041 | 0.093 | bioavailability [22]: 92%; Therm_solubility [11]: 430 µg/mL
5 | O=C(O)[C@H]1CC[C@H](c2cc3cccnc3c(-c3cccc(OC(F)(F)F)c3)n2)CC1 |  |  |  |  |  | inhibition [18]: Dose-dependent effect
6 | CSc1cccc(-c2nc(N3CCC(C(=O)O)CC3)cc3cccnc23)c1 |  | 0.587 | 378 (≈ 996 µM) | 0.051 | 1.33 | 
7 | O=C(O)C1CCN(c2cc3cccnc3c(-c3cccc(OC(F)(F)F)c3)n2)CC1 |  | 0.371 | 1950 (≈ 4670 µM) | 0.03 | 0.225 | 

Continued, in another order:

Row | IC50 [6] [µM] | IC50 [9] [µM] | solubility thermodynamic [11] [µg/mL] | IC50 [12] [µM] | IC50 [13] [µM] | SMILES | other results
8 | 0.769 | 0.587 | > 4000 | 0.051 | 1.33 | O=C(O)C1CCN(c2cc3cccnc3c(-c3cccc(F)c3)n2)CC1 | 
9 | 0.541 | 0.364 | 140 (≈ 381 µM) | 0.03 | 0.187 | O=C(O)C1CCN(c2cc3cccnc3c(-c3cccc(Cl)c3)n2)CC1 | 
10 | 1.93 | 0.537 | > 1000 | 0.045 | 0.615 | COc1cccc(-c2nc(N3CCC(C(=O)O)CC3)cc3cccnc23)c1 | 
